Data on 17 compounds can be found in ChEMBL document CHEMBL1821641, “Synthesis and biological evaluation of 1-substituted-3(5)-(6-methylpyridin-2-yl)-4-(quinoxalin-6-yl)pyrazoles as transforming growth factor-β type 1 receptor kinase inhibitors” (Eur J Med Chem, 2011).

Structures are written as SMILES. A value given as a limit tells only on which side of the number the result lay.

One data set has as its target T1, TGF-beta receptor type-1 (Homo sapiens, UniProt P36897).
T1 sequence (P36897 whole entry): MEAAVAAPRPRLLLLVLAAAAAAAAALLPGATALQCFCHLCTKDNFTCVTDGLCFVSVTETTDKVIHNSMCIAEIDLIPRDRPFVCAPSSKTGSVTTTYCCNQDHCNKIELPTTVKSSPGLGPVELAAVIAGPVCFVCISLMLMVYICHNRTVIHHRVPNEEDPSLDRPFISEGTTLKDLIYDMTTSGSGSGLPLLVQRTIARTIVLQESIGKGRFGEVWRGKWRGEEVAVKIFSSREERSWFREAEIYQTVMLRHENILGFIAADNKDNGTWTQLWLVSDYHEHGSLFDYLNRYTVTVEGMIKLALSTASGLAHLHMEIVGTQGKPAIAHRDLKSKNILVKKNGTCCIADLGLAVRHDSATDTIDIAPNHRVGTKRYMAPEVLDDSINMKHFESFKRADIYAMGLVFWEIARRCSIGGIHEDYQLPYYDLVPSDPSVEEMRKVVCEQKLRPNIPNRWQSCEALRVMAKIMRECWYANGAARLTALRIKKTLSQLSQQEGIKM
As to the kind of experiment: Inhibition of human recombinant GST-fused ALK5 expressed in insect Sf9 cells using casein as substrate by radiometric kinase assay.

Data set [1] has as its target Mitogen-activated protein kinase 14 (Homo sapiens, UniProt Q16539). As to the kind of experiment: Inhibition of human recombinant p38alpha expressed in Escherichia coli using ATF2 as substrate by radiometric kinase assay.
The next data set is filed under the species Homo sapiens. Nature of the data set: Selectivity index, ratio of IC50 for human recombinant p38alpha to IC50 for human recombinant ALK5. A digest of the protocol: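 Ratio of IC50 values from two radiometric (33P) protein kinase assays run by a contract lab. ALK5 assay: human recombinant GST-fusion kinase domain expressed in Sf9 cells via baculovirus, with casein as substrate. p38α assay: untagged human recombinant enzyme expressed in E. coli and Ni-agarose purified, with ATF2 as substrate, tested up to 1 μM. Index = IC50 p38α / IC50 ALK5.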

The nature of data set [2]: Chemical stability of compound. It is filed as physicochemical.

Mitogen-activated protein kinase 14, sequence (Q16539 whole entry, the tested form may be a part): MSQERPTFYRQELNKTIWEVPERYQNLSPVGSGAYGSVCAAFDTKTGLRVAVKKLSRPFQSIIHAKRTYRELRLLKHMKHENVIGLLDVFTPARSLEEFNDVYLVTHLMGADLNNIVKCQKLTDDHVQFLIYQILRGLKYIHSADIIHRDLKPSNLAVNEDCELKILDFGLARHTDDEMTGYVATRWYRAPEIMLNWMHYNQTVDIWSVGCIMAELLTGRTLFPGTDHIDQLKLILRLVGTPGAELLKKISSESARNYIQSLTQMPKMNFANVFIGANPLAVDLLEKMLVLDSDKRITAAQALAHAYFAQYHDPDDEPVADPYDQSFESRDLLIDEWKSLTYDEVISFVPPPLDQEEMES

The term IC50 denotes the concentration that inhibits the measured activity by half. On to `Cc1cccc(-c2c(-c3ccc4nc(C)c(C)nc4c3)cnn2CC(=O)Nc2ccccc2)n1`, for which the IC50 (at TGF-beta receptor type-1; in data set [1]) was above 1000 nM each time.

In the case of `Cc1cccc(-c2nn(CC(=O)Nc3cccc(C(N)=O)c3)cc2-c2ccc3nc(C)c(C)nc3c2)n1`, the half-maximal inhibitory concentration (IC50) (at TGF-beta receptor type-1; in data set [1]) was above 1000 nM each time.

In the case of `Cc1cccc(-c2c(-c3ccc4nc(C)c(C)nc4c3)cnn2CC(=O)Nc2cccc(C#N)c2)n1`, the IC50 (at TGF-beta receptor type-1; in data set [1]) was above 1000 nM each time.

On to `Cc1cccc(-c2nn(CC(=S)Nc3ccccc3)cc2-c2ccc3nc(C)c(C)nc3c2)n1`, for which the IC50 (at TGF-beta receptor type-1; in data set [1]) was above 1000 nM each time.

Turning to `Cc1cccc(-c2nn(CC(=O)Nc3cccc(C(N)=O)c3)cc2-c2ccc3nccnc3c2)n1`, the half-maximal inhibitory concentration (IC50) on TGF-beta receptor type-1 is 48 nM; in data set [1], above 1000 nM. Moreover, in the data set filed under Homo sapiens, the Ratio IC50 is above 21.

Turning to `Cc1cccc(-c2[nH]c(Cc3cccc(C(N)=O)c3)nc2-c2ccc3nccnc3c2)n1`, the Ratio IC50 in the data set listed under Homo sapiens was 28.

Consider `Cc1cccc(-c2nn(CC(=S)Nc3cccc(C#N)c3)cc2-c2ccc3nc(C)c(C)nc3c2)n1`, for which the IC50 (on TGF-beta receptor type-1; in data set [1]) was above 1000 nM each time.

On to `Cc1cccc(-c2nn(CC(=S)Nc3cccc(C#N)c3)cc2-c2ccc3nccnc3c2)n1`, for which the 50% inhibitory concentration (IC50) on TGF-beta receptor type-1 was 26 nM; in data set [1] it was above 1000 nM. The Ratio IC50 in the data set listed under Homo sapiens was above 38.

On to `Cc1cccc(-c2nn(CC(=S)Nc3ccccc3)cc2-c2ccc3nccnc3c2)n1`, for which the figures for the IC50 (at TGF-beta receptor type-1; in data set [1]) were 13 nM and above 1000 nM, respectively. Moreover, the Ratio IC50 in the data set listed under Homo sapiens is above 77. The Stability entry in data set [2] was “Stable”.

As for `Cc1cccc(-c2nn(CCC(=O)Nc3cccc(C#N)c3)cc2-c2ccc3nc(C)c(C)nc3c2)n1`, the IC50 (on TGF-beta receptor type-1; in data set [1]) was above 1000 nM throughout.

Take `Cc1cccc(-c2nn(CC(=O)Nc3cccc(C#N)c3)cc2-c2ccc3nccnc3c2)n1`: the IC50 on TGF-beta receptor type-1 is 153 nM; in data set [1] it was above 1000 nM. Also, the Ratio IC50 in the data set filed under Homo sapiens was above 7.

As to `Cc1cccc(-c2nn(CCC(=O)Nc3ccccc3)cc2-c2ccc3nccnc3c2)n1`, the IC50 was 82 nM at TGF-beta receptor type-1 and above 1000 nM in data set [1]. Further, in the data set listed under Homo sapiens, the Ratio IC50 is above 12.

Take `Cc1cccc(-c2nn(CC(=O)Nc3ccccc3)cc2-c2ccc3nc(C)c(C)nc3c2)n1`: the IC50 (at TGF-beta receptor type-1; in data set [1]) was above 1000 nM throughout.

In the case of `Cc1cccc(-c2c(-c3ccc4nccnc4c3)cnn2CC(=O)Nc2cccc(C#N)c2)n1`, the IC50 at TGF-beta receptor type-1 was 737 nM; in data set [1], above 1000 nM. Moreover, the Ratio IC50 in the data set filed under Homo sapiens was above 1.

In the case of `Cc1cccc(-c2c(-c3ccc4nccnc4c3)cnn2CC(=O)Nc2ccccc2)n1`, the IC50 at TGF-beta receptor type-1 was 143 nM; in data set [1], above 1000 nM. In addition, in the data set listed under Homo sapiens, the Ratio IC50 was above 7.

For the compound `Cc1cccc(-c2nn(CC(=O)Nc3ccccc3)cc2-c2ccc3nccnc3c2)n1`, the values for the IC50 (on TGF-beta receptor type-1; in data set [1]) were 38 nM and above 1000 nM, respectively. The Ratio IC50 in the data set filed under Homo sapiens is above 26.

As for `Cc1cccc(-c2nn(CC(=O)Nc3cccc(C#N)c3)cc2-c2ccc3nc(C)c(C)nc3c2)n1`, the IC50 (on TGF-beta receptor type-1; in data set [1]) was above 1000 nM throughout.
